Test results taken from ChEMBL document CHEMBL4028902, “Azetidine and Piperidine Carbamates as Efficient, Covalent Inhibitors of Monoacylglycerol Lipase” (J Med Chem, 2017).
The source made the active and inactive calls. The rule behind the calls is not given here.

Tests used:
Monoglyceride lipase = molecular target: T1, Monoglyceride lipase (Homo sapiens, UniProt Q99685); assay: Inhibition of human recombinant MAGL using 7-HCA as substrate preincubated for 30 mins followed by substrate addition measured after 60 mins by fluorescence assay
T1 sequence (Q99685 whole entry): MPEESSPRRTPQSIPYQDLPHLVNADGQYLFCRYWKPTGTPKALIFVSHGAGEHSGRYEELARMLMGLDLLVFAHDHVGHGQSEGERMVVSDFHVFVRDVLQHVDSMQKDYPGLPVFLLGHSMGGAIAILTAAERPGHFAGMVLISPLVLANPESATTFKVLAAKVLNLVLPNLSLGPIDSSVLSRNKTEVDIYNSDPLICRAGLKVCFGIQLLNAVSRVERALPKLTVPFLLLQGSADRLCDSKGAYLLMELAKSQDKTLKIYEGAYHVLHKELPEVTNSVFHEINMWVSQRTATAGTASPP
Procedure, shortened: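 Reaction started with 7-HCA (5 μM final), run 60 min, fluorescence Ex/Em 340/465. Percent inhibition versus no-compound and full-inhibition controls; IC50 from four-parameter fit.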

[1] = molecular target: T2, Monoglyceride lipase (Homo sapiens) (UniProt Q99685); assay: Ratio of Kinact to Ki for human recombinant MAGL using 7-HCA as substrate after 60 mins by fluorescence assay
T2 sequence (whole entry): T1 sequence (Q99685 whole entry)
Procedure, shortened: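 Run as the MAGL 7-HCA assay, but substrate added with no preincubation (T = 0), fluorescence read every minute at decreasing compound concentrations to give progress curves. kobs from each curve; kinact/KI from a plot of kobs against compound concentration.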

[2] = molecular target: T3, Monoacylglycerol lipase ABHD6 (Homo sapiens) (UniProt Q9BV23); assay: Inhibition of human ABHD6 at 1 to 10 uM relative to control
T3 sequence (whole entry): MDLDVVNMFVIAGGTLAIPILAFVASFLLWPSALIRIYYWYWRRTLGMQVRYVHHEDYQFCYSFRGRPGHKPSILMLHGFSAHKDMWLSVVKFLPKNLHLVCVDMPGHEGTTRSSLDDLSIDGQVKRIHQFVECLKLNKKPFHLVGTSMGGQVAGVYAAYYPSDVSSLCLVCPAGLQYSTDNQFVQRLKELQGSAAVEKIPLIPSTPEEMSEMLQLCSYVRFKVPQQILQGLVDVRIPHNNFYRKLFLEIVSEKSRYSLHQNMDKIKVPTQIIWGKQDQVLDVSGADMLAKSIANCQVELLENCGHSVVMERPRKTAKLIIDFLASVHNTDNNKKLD

Cocaine esterase = molecular target: T4, Cocaine esterase (Homo sapiens, UniProt O00748); assay: Inhibition of human CES2 at 1 to 10 uM relative to control
T4 sequence (O00748 whole entry): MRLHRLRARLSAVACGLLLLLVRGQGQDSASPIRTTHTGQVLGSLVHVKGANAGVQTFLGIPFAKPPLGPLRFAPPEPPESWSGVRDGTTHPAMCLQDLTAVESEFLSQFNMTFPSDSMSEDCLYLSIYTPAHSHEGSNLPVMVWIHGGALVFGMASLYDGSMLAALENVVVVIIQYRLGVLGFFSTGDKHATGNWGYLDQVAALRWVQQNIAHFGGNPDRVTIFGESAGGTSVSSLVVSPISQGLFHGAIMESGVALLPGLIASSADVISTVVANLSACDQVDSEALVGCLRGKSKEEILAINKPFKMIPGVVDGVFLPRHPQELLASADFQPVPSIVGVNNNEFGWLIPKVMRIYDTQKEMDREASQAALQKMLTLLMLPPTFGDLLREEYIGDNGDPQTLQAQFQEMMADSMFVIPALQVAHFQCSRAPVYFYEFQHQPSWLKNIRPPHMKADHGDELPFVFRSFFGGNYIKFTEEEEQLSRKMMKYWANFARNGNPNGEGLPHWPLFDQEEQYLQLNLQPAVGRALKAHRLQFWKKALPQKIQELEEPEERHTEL

[3] = molecular target: T2, Monoglyceride lipase (Homo sapiens); assay: Inhibition of human recombinant MAGL at 1 to 10 uM using 7-HCA as substrate preincubated for 30 mins followed by substrate addition measured after 60 mins by fluorescence assay relative to control
[4] = molecular target: T5, Fatty-acid amide hydrolase 1 (Homo sapiens) (UniProt O00519); assay: Inhibition of human recombinant FAAH at 10 uM using arachidonoyl-AMC as substrate preincubated for 30 mins followed by substrate addition measured after 60 mins by fluorescence assay relative to control
T5 sequence (whole entry): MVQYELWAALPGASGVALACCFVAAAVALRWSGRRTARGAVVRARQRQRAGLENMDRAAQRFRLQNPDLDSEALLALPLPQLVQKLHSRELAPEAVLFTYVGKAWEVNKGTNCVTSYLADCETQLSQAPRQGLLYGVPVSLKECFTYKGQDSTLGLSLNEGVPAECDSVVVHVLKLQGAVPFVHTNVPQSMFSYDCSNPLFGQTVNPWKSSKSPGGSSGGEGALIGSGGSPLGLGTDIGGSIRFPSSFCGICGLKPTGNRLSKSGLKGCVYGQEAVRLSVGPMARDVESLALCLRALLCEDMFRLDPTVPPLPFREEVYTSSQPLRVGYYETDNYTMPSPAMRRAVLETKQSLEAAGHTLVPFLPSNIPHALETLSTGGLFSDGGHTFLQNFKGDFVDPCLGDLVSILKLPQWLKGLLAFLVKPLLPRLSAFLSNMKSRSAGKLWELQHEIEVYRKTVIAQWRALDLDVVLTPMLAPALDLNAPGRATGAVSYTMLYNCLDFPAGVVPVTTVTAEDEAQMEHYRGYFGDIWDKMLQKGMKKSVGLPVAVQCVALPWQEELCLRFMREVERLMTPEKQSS

Mus musculus [5] = assay: In vivo inhibition of MAGL in C57Bl6 mouse assessed as increase in 2-AG levels in brain at 10 mg/kg, sc after 8 hrs by LC-MS/MS method relative to control; assay type: functional
Procedure, shortened: (§1)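 C57Bl6 mice, 7 weeks old, 4 per cage, food and water ad libitum, dosed subcutaneously in DMSO/Cremophor/saline (5:5:90, v/v/v). Brains taken after isoflurane, cardiac puncture and cervical dislocation at 0.5, 1, 2, 4, 8, 12 and 24 h (3 mice per time point); vehicle group at 1 h. Frozen in liquid nitrogen, homogenized in 3 volumes PMSF/NH4OAc buffer pH 2.0, d5-2-AG internal standard, ACN extraction, LC-MS/MS (positive ESI, SRM).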

[6] = Ratio of unbound drug level in C57Bl6 mouse brain to plasma at 10 mg/kg, sc; assay type: ADME, organism-based
Procedure, shortened: (§2)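 Subcutaneous dosing of C57Bl6 mice in DMSO/Cremophor/saline (5:5:90). Plasma (NaF/K2EDTA tubes) and cerebellum collected at 0.5–24 h, 3 mice per time point. Cerebellum diluted 1:4 (w/v) with water and homogenized; samples deproteinated with methanol/acetonitrile plus internal standard, then HPLC-MS/MS. LLOQ 1.0 ng/mL plasma, 0.5 ng/mL brain homogenate. PK parameters by noncompartmental analysis.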

Brain [7] = assay: Unbound drug level in C57Bl6 mouse brain at 10 mg/kg, sc at 0.5 hrs; assay type: ADME, organism-based; details: in vivo; procedure, shortened: as §2
Brain [8] = assay: Unbound drug level in C57Bl6 mouse brain at 1 mg/kg, sc at 0.5 hrs; assay type: ADME, organism-based; details: in vivo; procedure, shortened: as §2
Mus musculus [9] = assay: In vivo inhibition of MAGL in C57Bl6 mouse assessed as increase in 2-AG levels in brain at 10 mg/kg, sc measured after 24 hrs by LC-MS/MS method; assay type: functional, organism-based; procedure, shortened: as §1

IC50 (Monoglyceride lipase) [nM] | Ratio [1] [M⁻¹ s⁻¹] | inhibition [2] [%] | inhibition (INH) (Cocaine esterase) [%] | inhibition [3] [%] | inhibition [4] [%] | Kp uu [6] | Drug uptake(free) (Brain [7]) [nM] | Drug uptake(free) (Brain [8]) [nM] | SMILES | fold change (FC) (Mus musculus [5]) | inhibition (Mus musculus [9])
0.18 | 1.14e+06 | > 70 | > 70 | > 70 | > 70 | 0.6 | 2 | 0.02 | O=C(OC(C(F)(F)F)C(F)(F)F)N1CC(c2ccn(-c3ccccc3)n2)C1 | 5 | –
2 | – | > 70 | > 70 | > 70 | > 70 | – | – | – | O=C(OC(C(F)(F)F)C(F)(F)F)N1CCC(c2ccn(-c3ccccc3)n2)CC1 | – | Active
